Experimental data from ChEMBL document CHEMBL1137753, “Insecticidal heterolignans--tubuline polymerization inhibitors with activity against chewing pests” (Bioorg Med Chem, 2009).
Active and inactive are the calls of the source. Unless noted, the calls are words filed in the database; no cut-off is given here.

Columns and labels:
Format in all cases: functional, organism-based
Phaedon cochleariae [1] = assay: Insecticidal activity against Phaedon cochleariae larvae in disk of Chinese cabbage leaf at 500 g/ha treated as spray
Method in brief: (§1)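 This was sprayed on Chinese cabbage leaf disks. Once dry, disks were infested with mustard beetle larvae and mortality was scored after a set time. "+" denotes ≥80% larvae killed; n.a. denotes none killed.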

Spodoptera frugiperda [2] = assay: Insecticidal activity against Spodoptera frugiperda larvae in disk of maize leaf at 500 g/ha treated as spray
Method in brief: (§2)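 The same acetone/DMF/emulsifier formulation, diluted in emulsifier-containing water, was sprayed onto maize leaf disks. Dried disks were infested with fall armyworm larvae and mortality was assessed after a set time. "+" denotes ≥80% larvae killed; n.a. denotes no larvae killed.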

Spodoptera frugiperda [3] = assay: Insecticidal activity against Spodoptera frugiperda larvae in disk of maize leaf at 100 g/ha treated as spray; method in brief: as §2
Phaedon cochleariae [4] = assay: Insecticidal activity against Phaedon cochleariae larvae in disk of Chinese cabbage leaf at 100 g/ha treated as spray; method in brief: as §1
Spodoptera frugiperda [5] = assay: Insecticidal activity against Spodoptera frugiperda larvae in disk of maize leaf treated as spray
Phaedon cochleariae [6] = assay: Insecticidal activity against Phaedon cochleariae larvae in disk of Chinese cabbage leaf at 20 g/ha treated as spray; method in brief: as §1
Phaedon cochleariae [7] = assay: Insecticidal activity against Phaedon cochleariae larvae in disk of Chinese cabbage leaf treated as spray

COc1cc(C2C3=C(COC3=O)Nc3cc4c(cc32)OCO4)ccc1Cl (centres undefined)
Activity (Phaedon cochleariae [1]): Active | Activity (Spodoptera frugiperda [2]): Active

COc1cc(OC)cc(C2C3=C(COC3=O)Nc3cc4c(cc32)OCCO4)c1 (centres undefined)
Activity (Phaedon cochleariae [1]): Active | Activity (Spodoptera frugiperda [3]): Active

O=C1OCC2=C1C(c1cccc(OC(F)(F)C(F)F)c1)c1cc3c(cc1N2)OCO3 (centres undefined)
Activity (Phaedon cochleariae [4]): Active | Activity (Spodoptera frugiperda [3]): Active

COc1cc(C2C3=C(COC3=O)Nc3cc4c(cc32)OCO4)cc(O)c1OC (centres undefined)
Activity (Phaedon cochleariae [4]): Active | Activity (Spodoptera frugiperda [5]): inactive

O=C1NCC2=C1C(c1cccc(Cl)c1)c1cc3c(cc1N2)OCO3 (centres undefined)
Activity (Phaedon cochleariae [1]): Active | Activity (Spodoptera frugiperda [3]): Active

COc1cc(OC)cc(C2C3=C(COC3=O)Nc3cc(OC)cc(OC)c32)c1 (centres undefined)
Activity (Phaedon cochleariae [4]): Active | Activity (Spodoptera frugiperda [2]): Active

COc1cc(OC)cc(C2C3=C(COC3=O)Nc3cc(OC4CC4)ccc32)c1 (centres undefined)
Activity (Phaedon cochleariae [1]): Active | Activity (Spodoptera frugiperda [3]): Active

COc1cc(OC)cc(C2C3=C(COC3=O)Nc3ccc(OC)cc32)c1 (centres undefined)
Activity (Phaedon cochleariae [6]): Active | Activity (Spodoptera frugiperda [3]): Active

O=C1OCC2=C1C(c1cccc(F)c1)c1cc3c(cc1N2)OCO3 (centres undefined)
Activity (Phaedon cochleariae [4]): Active

COc1cc(C2C3=C(COC3=O)Cc3cc4c(cc32)OCO4)cc(OC)c1OC (centres undefined)
Activity (Phaedon cochleariae [4]): Active | Activity (Spodoptera frugiperda [5]): inactive

Cc1cccc(C2C3=C(COC3=O)Nc3cc4c(cc32)OCO4)c1 (centres undefined)
Activity (Phaedon cochleariae [7]): inactive | Activity (Spodoptera frugiperda [3]): Active

Cc1cc(C)cc(C2C3=C(COC3=O)Nc3cc4c(cc32)OCO4)c1 (centres undefined)
Activity (Phaedon cochleariae [4]): Active

O=C1OCC2=C1C(c1cncc(Br)c1)c1cc3c(cc1N2)OCO3 (centres undefined)
Activity (Phaedon cochleariae [7]): inactive | Activity (Spodoptera frugiperda [3]): Active

O=C1OCC2=C1C(c1cc(Br)cc(Br)c1)c1cc3c(cc1N2)OCO3 (centres undefined)
Activity (Phaedon cochleariae [7]): inactive | Activity (Spodoptera frugiperda [3]): Active

COc1cc(OC)cc(C2C3=C(COC3=O)Nc3c2ccc(C)c3C)c1 (centres undefined)
Activity (Phaedon cochleariae [4]): Active | Activity (Spodoptera frugiperda [3]): Active

COc1ccc2c(c1OC)OC1=C(C(=O)OC1)C2c1cc(Cl)cc(Cl)c1 (centres undefined)
Activity (Phaedon cochleariae [7]): inactive | Activity (Spodoptera frugiperda [2]): Active

COc1cc(C2C3=C(COC3=O)Nc3cc4c(cc32)OCO4)cc(OC)c1OC (centres undefined)
Activity (Spodoptera frugiperda [5]): inactive | Activity (Phaedon cochleariae [6]): Active

O=C1OCC2=C1C(c1cc(F)c(F)c(F)c1)c1cc3c(cc1N2)OCO3 (centres undefined)
Activity (Phaedon cochleariae [7]): inactive | Activity (Spodoptera frugiperda [2]): Active

COc1cc(OC)cc(C2C3=C(COC3=O)Nc3cc(OC)c(C)cc32)c1 (centres undefined)
Activity (Spodoptera frugiperda [2]): Active | Activity (Phaedon cochleariae [6]): Active

CN1OC(C)(C)C2=C(C1=O)C(c1cccc(Cl)c1)c1cc3c(cc1N2)OCO3 (centres undefined)
Activity (Phaedon cochleariae [7]): inactive | Activity (Spodoptera frugiperda [2]): Active

CCOc1cccc(C2C3=C(COC3=O)Nc3cc4c(cc32)OCO4)c1 (centres undefined)
Activity (Phaedon cochleariae [4]): Active | Activity (Spodoptera frugiperda [3]): Active

COc1ccc2c(c1)OC1=C(C(=O)OC1)C2c1cc(Cl)cc(Cl)c1 (centres undefined)
Activity (Phaedon cochleariae [7]): inactive | Activity (Spodoptera frugiperda [2]): Active

COc1ccc2c(c1)C(c1cc(OC)c(OC)c(OC)c1)C1=C(COC1=O)N2 (centres undefined)
Activity (Spodoptera frugiperda [5]): inactive | Activity (Phaedon cochleariae [6]): Active

COc1cc(OC)cc(C2C3=C(COC3=O)Nc3c(OC)cc(C)cc32)c1 (centres undefined)
Activity (Spodoptera frugiperda [2]): Active | Activity (Phaedon cochleariae [6]): Active

O=C1OCC2=C1C(c1ccc(F)c(Cl)c1)c1cc3c(cc1N2)OCO3 (centres undefined)
Activity (Phaedon cochleariae [7]): inactive | Activity (Spodoptera frugiperda [3]): Active

O=C1OCC2=C1C(c1cccc(OC(F)(F)F)c1)c1cc3c(cc1N2)OCO3 (centres undefined)
Activity (Phaedon cochleariae [4]): Active

COc1cc(C2C3=C(COC3=O)Nc3cc4c(cc32)OCO4)cc(SC)c1OC (centres undefined)
Activity (Phaedon cochleariae [4]): Active | Activity (Spodoptera frugiperda [5]): inactive

COc1cc(OC)cc(C2C3=C(COC3=O)Nc3cc(SC)ccc32)c1 (centres undefined)
Activity (Phaedon cochleariae [1]): Active | Activity (Spodoptera frugiperda [3]): Active

COc1cc(C2C3=C(COC3=O)Nc3cc4c(cc32)OCO4)cc(Br)c1OC (centres undefined)
Activity (Phaedon cochleariae [4]): Active | Activity (Spodoptera frugiperda [5]): inactive

COc1cc(OC)cc(C2C3=C(COC3=O)Nc3cc4c(cc32)OCCCO4)c1 (centres undefined)
Activity (Phaedon cochleariae [1]): Active | Activity (Spodoptera frugiperda [3]): Active

O=C1OCC2=C1C(c1cccc(Cl)c1)c1cc3c(cc1N2)OCO3 (centres undefined)
Activity (Phaedon cochleariae [1]): Active | Activity (Spodoptera frugiperda [3]): Active
